Calls of active or inactive are those of the source.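 The calls were made as follows, unless noted: active = viability at or below 10% of carrier control in both of two separate runs; inconclusive = viability at or below 10% in only one of the two runs; inactive = the rest.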
Columns and labels:
[1] = reducers of endogenous Her2 protein level, primary screen, SKBR3 breast tumor cells, AlphaScreen, ATP viability (AID 461;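 active = Her2 level under about 52% in both replicate screens, with viability over 70% of control, limit read from the data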;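 as to Her2 level: lower value means less Her2 protein in the cells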;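 as to viability: percent of carrier control wells set as 100% viability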); details: 18-24 h, measured here: SKBR3 viability, ATP luminescence, at 10 µM
[2] = molecular target: Receptor tyrosine-protein kinase erbB-2 (Homo sapiens) (UniProt P04626); assay: as above; details: 18-24 h, at 10 µM, stronger effect = lower value
Receptor tyrosine-protein kinase erbB-2 (Homo sapiens), sequence (P04626 whole entry, looked up): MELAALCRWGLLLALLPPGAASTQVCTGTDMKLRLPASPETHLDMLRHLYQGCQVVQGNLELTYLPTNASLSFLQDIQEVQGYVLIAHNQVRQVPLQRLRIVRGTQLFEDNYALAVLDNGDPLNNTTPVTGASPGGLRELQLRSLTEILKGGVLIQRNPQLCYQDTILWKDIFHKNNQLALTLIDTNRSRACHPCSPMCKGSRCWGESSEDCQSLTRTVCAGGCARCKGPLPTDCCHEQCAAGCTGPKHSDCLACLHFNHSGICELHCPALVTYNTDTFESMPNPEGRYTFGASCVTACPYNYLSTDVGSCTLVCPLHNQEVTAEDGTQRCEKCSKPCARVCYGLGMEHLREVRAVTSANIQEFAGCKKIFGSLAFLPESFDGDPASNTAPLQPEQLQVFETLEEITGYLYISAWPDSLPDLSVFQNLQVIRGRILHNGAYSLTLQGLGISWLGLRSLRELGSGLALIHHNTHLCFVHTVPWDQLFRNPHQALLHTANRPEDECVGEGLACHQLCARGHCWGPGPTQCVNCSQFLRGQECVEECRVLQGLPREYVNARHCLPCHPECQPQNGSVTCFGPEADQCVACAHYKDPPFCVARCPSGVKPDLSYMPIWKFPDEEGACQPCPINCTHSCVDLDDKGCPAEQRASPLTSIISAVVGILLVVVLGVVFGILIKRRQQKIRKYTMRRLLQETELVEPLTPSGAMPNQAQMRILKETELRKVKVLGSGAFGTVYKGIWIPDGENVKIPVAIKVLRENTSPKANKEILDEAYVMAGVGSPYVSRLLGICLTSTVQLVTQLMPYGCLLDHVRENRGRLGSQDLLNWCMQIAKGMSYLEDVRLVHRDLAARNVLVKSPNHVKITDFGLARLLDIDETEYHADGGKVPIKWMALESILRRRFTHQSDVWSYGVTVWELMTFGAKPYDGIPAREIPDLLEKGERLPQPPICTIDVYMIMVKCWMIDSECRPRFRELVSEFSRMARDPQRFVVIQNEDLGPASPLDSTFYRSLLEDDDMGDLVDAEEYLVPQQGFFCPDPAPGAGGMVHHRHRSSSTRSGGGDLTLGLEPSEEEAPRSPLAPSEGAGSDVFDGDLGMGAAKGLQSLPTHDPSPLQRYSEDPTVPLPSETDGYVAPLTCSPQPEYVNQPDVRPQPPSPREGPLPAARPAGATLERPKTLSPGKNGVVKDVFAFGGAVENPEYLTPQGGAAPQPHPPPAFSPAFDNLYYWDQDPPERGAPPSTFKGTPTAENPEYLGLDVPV

[3] = SK-BR-3 cell growth inhibitors, pilot screen, 24 h, human (AID 572); details: SK-BR-3 viability, CellTiter-Glo luminescence, at 10 µM, stronger effect = lower value;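 also: compound exposure lasted between 18 and 24 h rather than exactly 24 h; 100% = carrier-treated control wells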
[4] = HUVEC growth inhibition – cell-based, human, primary screen (AID 575;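 active = viability at or below 30% in both replicate assays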;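 also: 100% = median of untreated cell wells with 0.1% DMSO on each plate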); details: HUVEC proliferation, CellTiter-Glo luminescence, 72 h; at 10 µM; stronger effect = lower value
Procedure, shortened: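 System – primary HUVEC, no more than 12 passages · Medium – Low-serum (2% FBS) EBM, supplemented · Times – 72 h exposure, 37 °C, 5% CO2, 30 min RT equilibration · Measured by – luminescent ATP assay · Read-out – % viability relative to median vehicle-well signal on each plate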

[5] = growth inhibitors of H69AR lung tumor, primary screen, human, duplicate replicates (AID 580;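 active = viability at or under a set limit in both replicates, limit being median viability minus 3 SD, cut at about 48% in these data, passing the limit was not always enough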;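 also: 100% = mean luminescence of untreated wells and 0% = no signal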); details: H69AR lung tumor cells viability, ATP luminescence, 72 h; at 10 µM; stronger effect = lower value
[6] = reversal of MRP1-mediated doxorubicin resistance, pilot screen, H69AR cells, doxorubicin co-treatment (AID 601;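 active = viability loss from added drug above about 55%, and viability with drug at most 40%, in both replicates, limit read from the data, passing the limit was not always enough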); details: CellTiter-Glo, 72 h, at 10 µM; for differential viability (reversal): stronger effect = higher value
[7] = 384-well plate pilot, post-Golgi transport modulator project, inhibition of yeast transport mutant growth (AID 636; in the data active = inhibition above about 31%); details: absorbance 615 nm, about 18 h, stronger effect = higher value
[8] = growth suppression of yeast trafficking mutant, preliminary HTS, modulators of trafficking downstream of Golgi apparatus project, 1536-format plate, OD 615 nm (AID 637; in the data active = inhibition above about 30%); details: yeast transport mutant growth, absorbance 615 nm, 18 h; stronger effect = higher value
[9] = H69AR cells + 2 uM doxorubicin, measured here: viability with 2 uM doxorubicin, stronger effect = lower value
[10] = H69AR cells, compound alone cytotoxicity

| SMILES | viability [1] [%] | Her2 level [2] | viability [3] | viability [4] | viability [5] | differential viability (reversal) ([6]; H69AR cells + 2 uM doxorubicin) | viability [6, 9] [%] | viability [6, 10] [%] | inhibition [7] | inhibition [8] |
| --- | --- | --- | --- | --- | --- | --- | --- | --- | --- | --- |
| O=C(Cn1nnc(-c2ccncc2)n1)Nc1ccc2c(c1)CCC2 | 112 | 93.5% (inactive) | 112% (inactive) | 107% (inactive) | 110% (inactive) | 13.3% (inactive) | 96.4 | 110 | -6.45% (inactive) | 2.38% (inactive) |
| Cc1ccc(S(=O)(=O)NCCN2CCOCC2)cc1C | 88.5 | 93% (inactive) | 88.5% (inactive) | 91.7% (inactive) | 86.1% (inactive) | -5.21% (inactive) | 91.3 | 86.1 | -0.52% (inactive) | -1.11% (inactive) |
| Cc1ccc(Nc2nc(N)nc(CN3CCCCCC3)n2)cc1 | 79.5 | 73.5% (inactive) | 79.5% (inactive) | 65.7% (inactive) | 78.4% (inactive) | -10.4% (inactive) | 88.8 | 78.4 | -1.69% (inactive) | 2.83% (inactive) |
| CC1(C)Cc2c(c(-c3ccccc3)nc(N3CCCC3)c2C(N)=O)CO1 | 106 | 97.5% (inactive) | 106% (inactive) | 92.3% (inactive) | 87% (inactive) | 4.6% (inactive) | 82.4 | 87 | -1.95% (inactive) | 1.15% (inactive) |
| CSCCC(C(=O)Nc1ccc2c(c1)OCO2)N1C(=O)c2ccccc2C1=O (stereo not given) | 91 | 79% (inactive) | 91% (inactive) | 88.1% (inactive) | 96.4% (inactive) | 4.44% (inactive) | 92 | 96.4 | -1.3% (inactive) | -1.43% (inactive) |
| CC(=O)Nc1ccc(NS(=O)(=O)C(F)(F)F)cc1 | 82.5 | 97% (inactive) | 82.5% (inactive) | 93.9% (inactive) | 92.6% (inactive) | -3.72% (inactive) | 96.3 | 92.6 | -2.34% (inactive) | 1.48% (inactive) |
| Cc1nn(-c2ccccc2)c(Cl)c1C(=O)NCC(=O)O | 100 | 96% (inactive) | 100% (inactive) | 105% (inactive) | 113% (inactive) | 1.59% (inactive) | 111 | 113 | -6.45% (inactive) | 0.17% (inactive) |
| O=C(Cn1cccc1)N1CCN(C(c2ccccc2)c2ccccc2)CC1 | 102 | 87% (inactive) | 102% (inactive) | 108% (inactive) | 91.4% (inactive) | -4.55% (inactive) | 95.9 | 91.4 | -6.76% (inactive) | 4.33% (inactive) |
| Cn1c(-c2cc(Br)ccc2O)n[nH]c1=S | 89.5 | 110% (inactive) | 89.5% (inactive) | 87% (inactive) | 92.9% (inactive) | 3.24% (inactive) | 89.7 | 92.9 | 4.03% (inactive) | -9.84% (inactive) |
| O=S(=O)(Nc1cccnc1)c1cc(Cl)ccc1Cl | 77.5 | 96% (inactive) | 77.5% (inactive) | 92.2% (inactive) | 82.8% (inactive) | -4.94% (inactive) | 87.7 | 82.8 | -1.03% (inactive) | -3% (inactive) |
| O=C(COC(=O)CCC(=O)c1cccs1)NCc1ccco1 | 98 | 109% (inactive) | 98% (inactive) | 89.3% (inactive) | 79.8% (inactive) | 2.55% (inactive) | 77.3 | 79.8 | -3.59% (inactive) | -1.5% (inactive) |
| O=C(Nc1ccc2c(c1)OCCO2)C1CCCN1S(=O)(=O)c1cccc2cccnc12 (stereo not given) | 92 | 100% (inactive) | 92% (inactive) | 100% (inactive) | 96.8% (inactive) | 14.4% (inactive) | 82.3 | 96.8 | -1.33% (inactive) | -0.98% (inactive) |
| COc1ccc(C(=O)Cn2c(N3CCCCC3)nc3c2c(=O)n(C)c(=O)n3C)cc1OC | 94 | 98.5% (inactive) | 94% (inactive) | 83.9% (inactive) | 92.7% (inactive) | -6.42% (inactive) | 99.1 | 92.7 | 1.18% (inactive) | -1.48% (inactive) |
| CCCN1C=CC(=C2C(=O)c3ccccc3C2=O)C=C1 | 88 | 123% (inactive) | 88% (inactive) | 42.9% (inactive) | 40.8% (active) | -3% (inactive) | 43.8 | 40.8 | -1.92% (inactive) | 1% (inactive) |
| Cc1ccc(S(=O)(=O)NCC(=O)N(CC(=O)NCc2ccccc2)CC2CCCO2)cc1 (stereo not given) | 110 | 91.5% (inactive) | 110% (inactive) | 108% (inactive) | 104% (inactive) | 17.9% (inactive) | 86.2 | 104 | -3.65% (inactive) | 3.49% (inactive) |
| CC(=O)Nc1nc(-c2ccc(Cl)cc2)nc(C)c1C(C)=O | 96.5 | 89.5% (inactive) | 96.5% (inactive) | 89% (inactive) | 104% (inactive) | 9.83% (inactive) | 94.6 | 104 | -3.65% (inactive) | -2.83% (inactive) |

| SMILES | viability [1] [%] | Her2 level [2] | viability [3] | viability [4] | viability [5] | differential viability (reversal) ([6]; H69AR cells + 2 uM doxorubicin) | viability [6, 9] [%] | viability [6, 10] [%] | inhibition [7] | inhibition [8] |
| --- | --- | --- | --- | --- | --- | --- | --- | --- | --- | --- |
| Cc1cc(OCC(O)CN2CCN(CCO)CC2)ccc1C(C)C (stereo not given) | 86.5 | 96% (inactive) | 86.5% (inactive) | 101% (inactive) | 95.3% (inactive) | 10.5% (inactive) | 84.8 | 95.3 | -2.21% (inactive) | -1.67% (inactive) |
| CCN(CC)S(=O)(=O)c1ccc(NC2c3ccccc3C(=O)N2CCN2CCOCC2)cc1 (stereo not given) | 101 | 105% (inactive) | 101% (inactive) | 85.2% (inactive) | 87% (inactive) | 10.8% (inactive) | 76.2 | 87 | -1.54% (inactive) | -0.83% (inactive) |
| Cc1cc(Cl)c(S(=O)(=O)NC2CCCCC2)cc1OCC(=O)Nc1nncs1 | 107 | 88% (inactive) | 107% (inactive) | 86.5% (inactive) | 90.1% (inactive) | -3.42% (inactive) | 93.6 | 90.1 | -4.74% (inactive) | -3.17% (inactive) |
| CCNCCNC(=O)c1c(O)c2ccccc2n(CC)c1=O | 126 | 90.5% (inactive) | 126% (inactive) | 84.7% (inactive) | 89.1% (inactive) | 4.78% (inactive) | 84.3 | 89.1 | -4.87% (inactive) | 0.81% (inactive) |
| Cc1ccc(NC(=O)CS(=O)CC(=O)NCC2CCCO2)cc1 (stereo not given) | 96.5 | 120% (inactive) | 96.5% (inactive) | 103% (inactive) | 96.8% (inactive) | 7.8% (inactive) | 89 | 96.8 | -1.62% (inactive) | 25% (inactive) |
| CC(C)(C)n1nnnc1CN1CCC(NC(=O)NC2CCCCC2)CC1 | 95 | 72% (inactive) | 95% (inactive) | 97% (inactive) | 106% (inactive) | 15.1% (inactive) | 91.3 | 106 | -5.53% (inactive) | -2.5% (inactive) |
| COC(=O)c1onc(C(=O)c2ccccc2)c1C(=O)OC | 104 | 89.5% (inactive) | 104% (inactive) | 98.8% (inactive) | 97.1% (inactive) | 12.7% (inactive) | 84.4 | 97.1 | -4.34% (inactive) | 3.71% (inactive) |
| CC(C)CC(c1nnnn1CC1CCCO1)N1CCN(Cc2ccc3c(c2)OCO3)CC1 (stereo not given) | 86.5 | 70% (inactive) | 86.5% (inactive) | 90% (inactive) | 96.7% (inactive) | 8.46% (inactive) | 88.2 | 96.7 | -6.08% (inactive) | -9.34% (inactive) |
| CCOC(=O)C1=C(C)OC(N)=C(C#N)C1c1ccoc1 (stereo not given) | 111 | 107% (inactive) | 111% (inactive) | 88.1% (inactive) | 95.3% (inactive) | 11.2% (inactive) | 84 | 95.3 | 1.04% (inactive) | -4.17% (inactive) |
| CC(=O)C1=C(C)NC(SCSc2ccccc2)=C(C#N)C1c1cccnc1 (stereo not given) | 80 | 106% (inactive) | 80% (inactive) | 81.7% (inactive) | 94.1% (inactive) | 6.64% (inactive) | 87.5 | 94.1 | 0.91% (inactive) | -1.64% (inactive) |
| Cc1cc(C)cc(NS(=O)(=O)c2ccc3[nH]c(=O)[nH]c3c2)c1 | 108 | 89% (inactive) | 108% (inactive) | 90.1% (inactive) | 85.5% (inactive) | -0.57% (inactive) | 86 | 85.5 | -2.21% (inactive) | -4.5% (inactive) |
| Cc1ccc2nc(SCC(=O)NCc3ccco3)c(C#N)cc2c1 | 90.5 | 88.5% (inactive) | 90.5% (inactive) | 82.3% (inactive) | 62.2% (inactive) | -7.5% (inactive) | 69.7 | 62.2 | -4.74% (inactive) | -3.27% (inactive) |
| CC1CN(c2nc3ccccn3c(=O)c2/C=C(\C#N)S(=O)(=O)c2ccccc2)CC(C)O1 (stereo not given) | 93.5 | 106% (inactive) | 93.5% (inactive) | 96.3% (inactive) | 90% (inactive) | 59% (active) | 31 | 90 | -0.53% (inactive) | -14.4% (inactive) |
| c1cnn(-c2cc(N3CCOCC3)ncn2)c1 | 70 | 117% (inactive) | 70% (inactive) | 90.2% (inactive) | 93% (inactive) | 7.52% (inactive) | 85.5 | 93 | 4.47% (inactive) | 21.6% (inactive) |
| CN(C)C(CN1C(=O)C2CC=CCC2C1=O)c1cn(C)c2ccccc12 (stereo not given) | 104 | 85.5% (inactive) | 104% (inactive) | 89.9% (inactive) | 95.4% (inactive) | 6.72% (inactive) | 88.7 | 95.4 | -6.71% (inactive) | -1.59% (inactive) |
